Results published in BindingDB's records for doi:10.1021/jm060468y (Johannes Gutenberg University, 2006).

Molecular target: T1, E-selectin (Homo sapiens, UniProt P16581)
T1 sequence (P16581 whole entry): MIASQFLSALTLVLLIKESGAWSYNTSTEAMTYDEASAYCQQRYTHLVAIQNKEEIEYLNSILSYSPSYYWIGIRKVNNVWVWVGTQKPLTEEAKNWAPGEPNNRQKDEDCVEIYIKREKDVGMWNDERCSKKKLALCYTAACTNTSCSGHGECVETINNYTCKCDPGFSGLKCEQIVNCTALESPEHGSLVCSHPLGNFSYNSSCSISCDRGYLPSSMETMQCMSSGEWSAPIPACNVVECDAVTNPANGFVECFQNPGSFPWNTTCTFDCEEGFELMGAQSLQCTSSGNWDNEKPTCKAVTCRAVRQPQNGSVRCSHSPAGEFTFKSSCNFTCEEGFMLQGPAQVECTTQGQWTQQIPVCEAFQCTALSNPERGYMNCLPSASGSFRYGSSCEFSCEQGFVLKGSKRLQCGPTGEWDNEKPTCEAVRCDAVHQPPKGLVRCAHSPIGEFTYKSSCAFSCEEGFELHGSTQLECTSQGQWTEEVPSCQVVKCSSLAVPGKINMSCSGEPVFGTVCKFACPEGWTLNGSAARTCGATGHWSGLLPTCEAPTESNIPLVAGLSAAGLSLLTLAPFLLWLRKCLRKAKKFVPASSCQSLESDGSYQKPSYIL
Experiment: Inhibition of MM6 cell adhesion to recombinant E-selectin by flow chamber assay
Method in brief: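 Wells coated overnight at 4 °C with recombinant soluble E-selectin (5 µg/mL in PBS with Ca2+/Mg2+). Background wells had no selectin. Compound in RPMI with 1% FCS and DMSO applied for 60 min, then washed. MM6 cells (1 × 10^6/mL, RPMI + 1% FCS) perfused at 1 dyn/cm2 shear for 4 min. Cells adhering ≥30 s were counted in four random fields in the first minute by phase-contrast video microscopy. Experiments run two or three times; IC50 by curve fitting.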

IC50 [µM]	SMILES
28	CCCCCCCCCCOc1cc(OCCCCCCCCCC)cc(OCCCCCCN(c2ccc(C(=O)O)cc2)c2ccc(C(=O)O)cc2)c1
20	CCCCCCCCCCOc1cc(OCCCCCCCCCC)cc(OCCCCCCON=C(c2ccc(C(=O)O)cc2)c2ccc(C(=O)O)cc2)c1
